Assay [1] has as its system MDA-MB-231. The assay can be described thus: Cytotoxicity against estrogen receptor deficient human MDA-MB-231 cells assessed as LDH release at 10 uM. It counts as functional. The gist of the method: (§1)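 After compound treatment, LDH was measured with a commercial LDH kit. Result is % cell lysis at 10 μM compound.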
(In general: LDH in the medium is a marker of cell lysis.)

In assay [2] the test system is MDA-MB-231. Nature of the assay: Antiproliferative activity against estrogen receptor deficient human MDA-MB-231 cells after 72 hrs by MTT assay. In kind it is functional, cell-based. As to conditions: MDA-MB-231, 72 h. An outline of the steps: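 MCF-7 grown in Eagle's MEM with 10% FBS, 2 mM L-glutamine, penicillin/streptomycin and 1% non-essential amino acids; MDA-MB-231 grown in DMEM with 10% FBS, 2 mM L-glutamine and penicillin/streptomycin. Seeded at 2.5 × 10⁴ cells/mL, 24 h at 37 °C. Ethanol-stock compound, 1 nM–100 μM, 72 h, ethanol 1% v/v vehicle. MTT at 1 mg/mL final, 2 h dark, 37 °C, DMSO solubilised. Viability vs untreated control. IC50 is mean of three experiments in triplicate.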
(In general: Tetrazolium assays rely on reduction of a dye to a coloured formazan, in cell work by metabolically active cells.)

In assay [3] the test system is MCF7. The assay can be described thus: Cytotoxicity against human MCF7 cells expressing estrogen receptor assessed as LDH release at 10 uM. It counts as functional. An outline of the steps:
as §1

The test system of assay [4] is MCF7. The assay can be described thus: Antiproliferative activity against human MCF7 cells expressing estrogen receptor after 72 hrs by MTT assay. As to conditions: MCF7, 72 h. In kind it is functional, cell-based.

In the case of `COc1cc(OC)c(C2CC(=O)N2c2cc(OC)c(OC)c(OC)c2)cc1OC` (configuration not stated), the Activity amounted to 0% with MDA-MB-231 [1] and 2.2% in the assay with MCF7 [3]. Moreover, the IC50 with MDA-MB-231 [2] came out at 38500 nM; in the assay with MCF7 [4], 63700 nM.

For the compound `COc1ccc(C2C(C)C(=S)N2c2cc(OC)c(OC)c(OC)c2)cc1` (configuration not stated), the Activity in the assay with MDA-MB-231 [1] worked out at 5.1%; in the assay with MCF7 [3] it was 3.2%. Further, the IC50 was determined as 9260 nM with MDA-MB-231 [2] and 890 nM in the assay on MCF7 [4].

On to `COc1ccc(C2C(C)C(=O)N2c2cc(OC)c(OC)c(OC)c2)cc1` (configuration not stated), for which the Activity with MDA-MB-231 [1] was 4.5%; in the assay with MCF7 [3], 5.7%. Moreover, the IC50 with MDA-MB-231 [2] stood at 127 nM; in the assay with MCF7 [4], 47 nM.

On to `COc1cc(N2C(=O)CC2c2cccs2)cc(OC)c1OC` (configuration not stated), for which the figures for the Activity in the assay with MDA-MB-231 [1] and with MCF7 [3] were 15% and 20%, respectively. The IC50 with MDA-MB-231 [2] is 34500 nM; in the assay with MCF7 [4], 21600 nM.

Regarding `COc1ccc(N2C(=O)CC2c2cc(OC)c(OC)c(OC)c2)cc1O` (configuration not stated), the Activity turned out to be 6.6% in the assay on MDA-MB-231 [1] and 2.3% in the assay on MCF7 [3]. The IC50 in the assay with MDA-MB-231 [2] worked out at 270 nM; with MCF7 [4] it was 250 nM.

Consider `COc1ccc(N2C(=O)C(C)(C)C2c2cc(OC)c(OC)c(OC)c2)cc1O` (configuration not stated), for which the Activity was determined as 12.1% in the assay with MDA-MB-231 [1] and 11.5% in the assay on MCF7 [3]. Further, the values for the IC50 in the assay on MDA-MB-231 [2] and in the assay with MCF7 [4] were 3190 nM and 4040 nM, respectively.

Take `COc1ccc(C2CC(=O)N2c2cc(OC)c(OC)c(OC)c2)cc1` (configuration not stated): the results for the Activity with MDA-MB-231 [1] and in the assay with MCF7 [3] were 1.1% and 1.5%, respectively. In addition, the IC50 in the assay on MDA-MB-231 [2] amounted to 210 nM; with MCF7 [4], 39 nM.

`COc1ccc(C2CC(=S)N2c2cc(OC)c(OC)c(OC)c2)cc1` (configuration not stated): the Activity with MDA-MB-231 [1] amounted to 3%; in the assay with MCF7 [3], 16%. The IC50 with MDA-MB-231 [2] amounted to 4500 nM; with MCF7 [4], 1120 nM.

As for `COc1ccc(C2N(c3cc(OC)c(OC)c(OC)c3)C(=S)C2(C)C)cc1` (configuration not stated), the results for the Activity in the assay on MDA-MB-231 [1] and with MCF7 [3] were 8% and 5.5%, respectively. Further, the IC50 is 1330 nM with MDA-MB-231 [2] and 350 nM in the assay with MCF7 [4].

For the compound `COc1cc(C2CC(=O)N2c2cc(OC)c(OC)c(OC)c2)cc(OC)c1OC` (configuration not stated), the Activity is 0% with MDA-MB-231 [1] and 1.9% with MCF7 [3]. For the same compound, the values for the half-maximal inhibitory concentration (IC50) in the assay on MDA-MB-231 [2] and in the assay on MCF7 [4] were 94400 nM and 168000 nM, respectively.

With `COc1ccc(C2N(c3cc(OC)c(OC)c(OC)c3)C(=O)C2(C)C)cc1OC` (configuration not stated), the figures for the Activity with MDA-MB-231 [1] and with MCF7 [3] were 12% and 14%, respectively. Further, the IC50 worked out at 1460 nM with MDA-MB-231 [2] and 344 nM in the assay with MCF7 [4].

Turning to `COc1ccc(C2C(C)C(=O)N2c2cc(OC)c(OC)c(OC)c2)cc1O` (configuration not stated), the Activity in the assay with MDA-MB-231 [1] was 25%; in the assay on MCF7 [3], 15%. For the same compound, the results for the IC50 in the assay on MDA-MB-231 [2] and in the assay with MCF7 [4] were 47 nM and 10 nM, respectively.

Take `COc1ccc(C2CC(=O)N2c2cc(OC)c(OC)c(OC)c2)cc1OC` (configuration not stated): the Activity with MDA-MB-231 [1] was determined as 15%; in the assay with MCF7 [3] it was 5%. Besides, the IC50 is 970 nM with MDA-MB-231 [2] and 1640 nM in the assay on MCF7 [4].

For `COc1ccc(C2N(c3cc(OC)c(OC)c(OC)c3)C(=O)C2(C)C)cc1O` (configuration not stated), the figures for the Activity in the assay with MDA-MB-231 [1] and in the assay with MCF7 [3] were 20% and 12%, respectively. Moreover, the IC50 worked out at 1670 nM in the assay with MDA-MB-231 [2] and 130 nM in the assay with MCF7 [4].

Consider `COc1cc(N2C(=O)CC2c2ccc(F)cc2)cc(OC)c1OC` (configuration not stated), for which the figures for the Activity in the assay on MDA-MB-231 [1] and in the assay with MCF7 [3] were 6.3% and 0%, respectively. Also, the IC50 in the assay on MDA-MB-231 [2] and with MCF7 [4] was 26000 nM each time.

Regarding `COc1ccc(C2C(C)C(=O)N2c2cc(OC)c(OC)c(OC)c2)cc1OC` (configuration not stated), the Activity in the assay on MDA-MB-231 [1] amounted to 6.1%; with MCF7 [3], 7.5%. Besides, the IC50 in the assay on MDA-MB-231 [2] stood at 8840 nM; with MCF7 [4], 2960 nM.

On to `COc1ccc(N2C(=O)C(C)C2c2cc(OC)c(OC)c(OC)c2)cc1O` (configuration not stated), for which the Activity in the assay with MDA-MB-231 [1] is 0%; in the assay on MCF7 [3], 17%. Moreover, the IC50 in the assay with MDA-MB-231 [2] was found to be 13000 nM; in the assay with MCF7 [4], 2960 nM.

Take `COc1ccc(C2N(c3cc(OC)c(OC)c(OC)c3)C(=O)C2(C)C)cc1` (configuration not stated): the Activity in the assay with MDA-MB-231 [1] stood at 16%; with MCF7 [3], 12%. Further, the IC50 in the assay with MDA-MB-231 [2] stood at 1150 nM; in the assay on MCF7 [4], 265 nM.

With `COc1ccc2cc(C3CC(=O)N3c3cc(OC)c(OC)c(OC)c3)ccc2c1` (configuration not stated), the Activity in the assay on MDA-MB-231 [1] amounted to 18%; in the assay on MCF7 [3], 13.5%. Further, the IC50 with MDA-MB-231 [2] is 13200 nM; in the assay on MCF7 [4] it was 1510 nM.

Take `COc1ccc(/C=C\c2cc(OC)c(OC)c(OC)c2)cc1O` [COMBRETASTATIN A4]: the Activity with MDA-MB-231 [1] is reported as 4.3%; with MCF7 [3] it was 5.6%.

Take `COc1cc(N2C(=O)CC2c2ccc(OC)c(OC)c2OC)cc(OC)c1OC` (configuration not stated): the results for the Activity in the assay on MDA-MB-231 [1] and with MCF7 [3] were 9% and 8%, respectively. In addition, the IC50 in the assay on MDA-MB-231 [2] was 2830 nM; with MCF7 [4], 310 nM.

For orientation: IC50 means the concentration that inhibits the measured activity by half. The low end stands for higher potency, the high end for lower potency.

The record behind these values is ChEMBL document CHEMBL1629485, “Lead identification of conformationally restricted β-lactam type combretastatin analogues: synthesis, antiproliferative activity and tubulin targeting effects” (Eur J Med Chem, 2010).
